This note sets out measurements from ChEMBL document CHEMBL2016458, “Design and optimization of quinazoline derivatives as melanin concentrating hormone receptor 1 (MCHR1) antagonists” (Bioorg Med Chem Lett, 2012).

SMILES strings stand for the structures. In brackets after ≈: the same amount, converted by molar mass.

Series [1] concerns the target T1, Melanin-concentrating hormone receptor 1 (Homo sapiens, UniProt Q99705). Put plainly: biochemical. The series is classed as cell-based, CHO-K1.
Series [2] concerns the target T1, Melanin-concentrating hormone receptor 1. Put plainly: Antagonist activity at human MCHR1 expressed in CHO-K1 cells assessed as inhibition of MCH peptide mediated response measuring [3H]inositol phosphate production by IP3-SPA-YSI assay. The series is classed as functional, cell-based.
The nature of series [3]: Solubility of the compound in 5% DMSO and 95% PBS after overnight incubation using plate shaker. In kind it is physicochemical. To be noted: 5% DMSO and 95% PBS; read-out: solubility. An outline of the steps: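 A 10 mM DMSO stock was diluted into PBS to a final 500 µM (5% DMSO). The mix was left to precipitate overnight at RT on a plate shaker, then centrifuged. Supernatant absorbance was read at 260, 280 and 620 nm. Solubility is the absorbance ratio of PBS supernatant to an acetonitrile reference (100 and 500 µM). The 620 nm reading was used to exclude visible contamination.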

The nature of series [4]: Metabolic stability in mouse liver microsomes assessed as compound remaining at 10 uM after 30 mins by HPLC analysis. In kind it is ADME, Microsome. To be noted: read-out: Stability. An outline of the steps:
(§1)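 Compound at 10 µM was incubated with 1 mg/ml mouse or pooled human liver microsomes in 0.1 M phosphate buffer, pH 7.4. Reaction was started with NADPH and run 30 min at 37 °C. Result is % parent remaining.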
(In general: Liver microsomes are vesicles of endoplasmic reticulum, rich in cytochrome P450 enzymes.)

A short description of series [5]: Metabolic stability in human liver microsomes assessed as compound remaining at 10 uM after 30 mins by HPLC analysis. The series is classed as ADME, Microsome. To be noted: read-out: Stability. The method in brief:
as §1

Series [6] in a line: Stability in mouse blood assessed as compound remaining after 30 mins by HPLC analysis. Conditions: read-out: Stability. The series is classed as ADME, tissue-based.
Series [7] addresses Voltage-gated inwardly rectifying potassium channel KCNH2 (Homo sapiens, UniProt Q12809).
For series [8], the target named is T1, Melanin-concentrating hormone receptor 1. Put plainly: Antagonist activity at human MCHR1 expressed in CHO-K1 cells assessed as inhibition of MCH peptide mediated response measuring [3H]inositol phosphate production at 10 uM by IP3-SPA-YSI assay. The series is classed as functional, cell-based. Set-up: scale not given: the % may be the effect or the level left.

For series [9], the target named is hERG (KCNH2) (Homo sapiens, UniProt Q12809). Put plainly: Inhibition of human ERG at 1 uM.
In series [10] the test system is Mus musculus. Put plainly: Antiobesity activity in diet induced obese C57BL/6J mouse assessed as decrease in body weight at 30 mg/kg, po bid for 14 days measured at day 14 relative to control. In kind it is functional. Set-up: scale not given: the % may be the effect or the level left. The method in brief: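 C57BL/6J mice were fed a high-fat diet (60% calories from fat) for about 3 months, to roughly 45 g average body weight. Animals were grouped by initial weight. Dosing was oral, 30 mg/kg twice daily for 14 days, against vehicle controls (n = 12). Body weight and food intake were recorded daily.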

A short description of series [11]: AUC (0 to 8 hrs) in Swiss albino mouse plasma at 30 mg/kg, po. In kind it is ADME, organism-based. Set-up: time < 8 hr, dose 30 mg/kg, route oral. The method in brief:
(§2)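 Swiss Albino mice given a single oral dose of 30 mg/kg. Plasma and brain were sampled over 0–8 h. AUC(0–8), Cmax, Tmax and t1/2 were derived for each matrix.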

The nature of series [12]: Cmax in Swiss albino mouse plasma at 30 mg/kg, po. In kind it is ADME, organism-based. The arrangement: dose 30 mg/kg, route oral. An outline of the steps: as §2
Series [13] in a line: Tmax in Swiss albino mouse plasma at 30 mg/kg, po. In kind it is ADME, organism-based. The arrangement: dose 30 mg/kg, route oral. An outline of the steps: as §2
Series [14] in a line: Half life in Swiss albino mouse plasma at 30 mg/kg, po. In kind it is ADME, organism-based. The arrangement: dose 30 mg/kg, route oral. An outline of the steps:
as §2

A short description of series [15]: AUC (0 to 8 hrs) in Swiss albino mouse brain at 30 mg/kg, po. Set-up: time < 8 hr, dose 30 mg/kg, route oral. The series is classed as ADME, organism-based. The method in brief: as §2
A short description of series [16]: Cmax in Swiss albino mouse brain at 30 mg/kg, po. In kind it is ADME, organism-based. Set-up: dose 30 mg/kg, route oral. An outline of the steps:
as §2

Series [17] in a line: Tmax in Swiss albino mouse brain at 30 mg/kg, po. The series is classed as ADME, organism-based. Set-up: dose 30 mg/kg, route oral. An outline of the steps:
as §2

A short description of series [18]: Half life in Swiss albino mouse brain at 30 mg/kg, po. The arrangement: dose 30 mg/kg, route oral. In kind it is ADME, organism-based. An outline of the steps:
as §2

T1 sequence (Q99705 whole entry): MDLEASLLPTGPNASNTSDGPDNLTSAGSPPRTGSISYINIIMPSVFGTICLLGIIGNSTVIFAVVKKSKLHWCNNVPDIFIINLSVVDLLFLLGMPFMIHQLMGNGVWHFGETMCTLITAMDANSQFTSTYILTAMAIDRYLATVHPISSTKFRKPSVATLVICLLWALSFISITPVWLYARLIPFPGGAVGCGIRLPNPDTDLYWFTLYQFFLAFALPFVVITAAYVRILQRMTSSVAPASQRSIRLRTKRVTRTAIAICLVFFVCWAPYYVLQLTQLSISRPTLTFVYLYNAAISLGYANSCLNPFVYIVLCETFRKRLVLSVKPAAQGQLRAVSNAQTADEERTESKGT
hERG (KCNH2), sequence (Q12809 whole entry): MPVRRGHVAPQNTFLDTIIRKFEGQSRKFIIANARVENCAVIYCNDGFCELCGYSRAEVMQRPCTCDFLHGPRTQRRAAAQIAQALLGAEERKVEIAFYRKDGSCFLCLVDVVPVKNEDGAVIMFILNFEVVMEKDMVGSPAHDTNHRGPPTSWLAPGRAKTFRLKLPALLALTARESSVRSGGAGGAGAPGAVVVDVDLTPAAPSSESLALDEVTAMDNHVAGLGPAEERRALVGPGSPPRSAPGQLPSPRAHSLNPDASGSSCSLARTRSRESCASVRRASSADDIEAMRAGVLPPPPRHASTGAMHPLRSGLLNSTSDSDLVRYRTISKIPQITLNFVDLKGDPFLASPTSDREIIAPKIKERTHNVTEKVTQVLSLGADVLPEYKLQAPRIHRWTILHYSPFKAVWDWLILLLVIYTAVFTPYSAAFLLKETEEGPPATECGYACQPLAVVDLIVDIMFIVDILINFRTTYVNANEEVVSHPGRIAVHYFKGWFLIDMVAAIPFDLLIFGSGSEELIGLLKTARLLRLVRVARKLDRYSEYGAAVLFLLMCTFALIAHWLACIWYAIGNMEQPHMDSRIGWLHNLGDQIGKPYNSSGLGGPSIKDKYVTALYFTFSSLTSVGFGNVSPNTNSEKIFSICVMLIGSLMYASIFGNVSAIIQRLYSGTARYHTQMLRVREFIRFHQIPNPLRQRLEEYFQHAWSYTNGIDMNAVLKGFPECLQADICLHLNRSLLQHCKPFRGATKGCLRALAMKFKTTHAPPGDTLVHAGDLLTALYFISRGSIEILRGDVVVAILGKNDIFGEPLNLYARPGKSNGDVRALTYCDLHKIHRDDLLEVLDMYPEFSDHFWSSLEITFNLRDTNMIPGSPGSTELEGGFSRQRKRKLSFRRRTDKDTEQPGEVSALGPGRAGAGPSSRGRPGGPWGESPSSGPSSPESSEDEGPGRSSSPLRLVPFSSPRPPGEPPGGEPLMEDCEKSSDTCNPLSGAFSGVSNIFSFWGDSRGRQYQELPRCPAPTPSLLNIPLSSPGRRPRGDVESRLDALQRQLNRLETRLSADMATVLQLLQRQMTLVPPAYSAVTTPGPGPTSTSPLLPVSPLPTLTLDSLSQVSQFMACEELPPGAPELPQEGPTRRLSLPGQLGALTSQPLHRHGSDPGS
Voltage-gated inwardly rectifying potassium channel KCNH2, sequence (Q12809 whole entry): as above

In general, IC50 refers to the concentration at which inhibition is half-maximal. One may read the solubility as how much of the substance goes into solution per volume. For `Cc1nc(N2CCC(C(=O)NC(C)C)CC2)nc2ccc(NC(=O)COc3ccc(Cl)cc3)cc12`, the results for the IC50 in series [1] and in series [2] were 15 nM and 25 nM, respectively. Besides, the solubility in series [3] was 132 µM (≈ 65.5 µg/mL). The figures for the remaining at 0.5 h, 10 µM in series [4] and in series [5] were 11% and 70%, respectively. In addition, the remaining at 0.5 h in series [6] was found to be 49%.
Regarding `Cc1nc(N2CCC(N3CCCC3)CC2)nc2ccc(NC(=O)COc3ccc(Cl)cc3)cc12`, the IC50 is 20 nM in series [1], 81 nM in series [2] and 450 nM in series [7].
As for `Cc1nc(N2CCC(O)(C(N)=O)CC2)nc2ccc(NC(=O)COc3ccc(OC(F)(F)F)cc3)cc12`, in [1], the IC50 was determined as 636 nM. Also, the Activity in [8] came to 72%.
The inhibition is how much of the control response was suppressed. In the case of `Cc1nc(N2CCC(C(=O)C3CC3)CC2)nc2ccc(NC(=O)COc3ccc(OC(F)(F)F)cc3)cc12`, the IC50 in series [1] came out at 10 nM; in series [2] it was 14 nM. In [9], the inhibition at 1 µM turned out to be 32%.
As for `Cc1nc(N2CCN(C(=O)C3CCC3)CC2)nc2ccc(NC(=O)COc3ccc(OC(F)(F)F)cc3)cc12`, the IC50 was 84 nM in series [1] and 45 nM in series [2]. Further, the solubility in [3] is 4 µM (≈ 2.17 µg/mL). Moreover, the remaining at 0.5 h, 10 µM was 69% in series [4] and 52% in [5]. In addition, in series [6], the remaining at 0.5 h is 45%.
On to `Cc1nc(N2CCC(O)(C3CCC3)CC2)nc2ccc(NC(=O)COc3ccc(OC(F)(F)F)cc3)cc12`, for which the results for the IC50 in series [1] and in series [2] were 79 nM and 27 nM, respectively. The same compound had an inhibition at 1 µM in series [9] of 31%.
Regarding `Cc1nc(N2CCC(N3CCCC3=O)CC2)nc2ccc(NC(=O)COc3ccc(OC(F)(F)F)cc3)cc12`, the IC50 came out at 19 nM in series [1], 4 nM in [2] and 3700 nM in [7].
By AUC(0-t) is commonly meant the area under the concentration-time curve up to a stated or last time point. In general, Cmax refers to the highest concentration seen after dosing. Usually Tmax stands for the time from dosing to the highest level. For orientation: half-life means the time in which the quantity being followed falls by half. Regarding `Cc1nc(N2CCC(N3CCOCC3)CC2)nc2ccc(NC(=O)COc3ccc(OC(F)(F)F)cc3)cc12`, the IC50 in series [1] turned out to be 6 nM; in series [2], 16 nM. For the same compound, in series [3], the solubility turned out to be 12 µM (≈ 6.55 µg/mL). In series [6], the remaining at 0.5 h was found to be 29%. Also, in [10], the Activity is 12%. The AUC(0-t) at 8 h in series [11] came to 1.02 µM·h; in series [15] it was 6.21 µM·h. For the same compound, the Cmax in [12] came out at 430 nM; in series [16], 2660 nM. The Tmax in series [13] and in [17] was 1 h throughout. The half-life in series [14] is 180 min; in series [18] it was 102 min.
Consider `Cc1nc(N2CCC(N3CCCC3)CC2)nc2ccc(NC(=O)C(C)Oc3ccc(Cl)cc3)cc12` (stereo not given), for which the IC50 in series [1] turned out to be 258 nM; in series [2], 401 nM. Moreover, the solubility in series [3] is 272 µM (≈ 134 µg/mL). In addition, the remaining at 0.5 h, 10 µM in series [4] was found to be 34%. The remaining at 0.5 h in series [6] was determined as 67%. This compound registered an inhibition at 1 µM in [9] of 76%.
